Results as given in ChEMBL document CHEMBL3244005, “Troponoids. 3. Synthesis and antiallergy activity of N-troponyloxamic acid esters” (J Med Chem, 1979).

Tests used:
Rattus norvegicus [1] = test: Antiallergic activity in Sprague-Dawley CD rat assessed as inhibition of passive anaphylaxis-induced hind paw edema at 10 mg/kg, ip relative to control; type: functional; conditions: Rattus norvegicus, Sprague-Dawley CD, ip, route intraperitoneal
Method in brief: (§1)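 Passive anaphylaxis (reaginic antibody) induced in rat hind paw: serum with reaginic antibody injected into left hind paw; antigen given intravenously 24 h later. Paw volume measured by mercury displacement; activity read as inhibition of paw edema versus controls. Test compounds given ip or po. Inhibition of 35% or more considered significant by Student's t test (p < 0.05).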

Rattus norvegicus [2] = test: Antiallergic activity in Sprague-Dawley CD rat assessed as inhibition of passive anaphylaxis-induced hind paw edema at 30 mg/kg, po relative to control; type: functional; conditions: for inhibition in vivo at 30 mg/kg: Rattus norvegicus, Sprague-Dawley CD, po; method in brief: as §1
Rattus norvegicus [3] = test: Antiallergic activity in Sprague-Dawley CD rat assessed as inhibition of passive anaphylaxis-induced hind paw edema at 30 mg/kg, ip relative to control; type: functional; conditions: Rattus norvegicus, Sprague-Dawley CD, ip, route intraperitoneal; method in brief: as §1
Rattus norvegicus [4] = test: Antiallergic activity in Sprague-Dawley CD rat assessed as inhibition of passive anaphylaxis-induced hind paw edema at 100 mg/kg, po relative to control; type: functional; conditions: for inhibition in vivo at 100 mg/kg: Rattus norvegicus, Sprague-Dawley CD, po; method in brief: as §1
Cavia porcellus [5] = species on record: Cavia porcellus; test: Stimulation of guinea pig lung adenylate cyclase activity at 1 x 10^-3 M after 15 mins relative to control
Method in brief: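 Guinea pig lung adenyl cyclase preparation, chosen because it carries negligible cyclic nucleotide phosphodiesterase activity. Enzyme activity was read as cyclic AMP formation in the presence of test agent and compared with untreated control.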

Rattus norvegicus [6] = test: Antiallergic activity in Sprague-Dawley CD rat assessed as inhibition of passive anaphylaxis-induced hind paw edema at 3 mg/kg, ip relative to control; type: functional; set-up: Activity: scale not given: the % may be the effect or the level left; conditions: route intraperitoneal; method in brief: as §1
Rattus norvegicus [7] = test: Antiallergic activity in Sprague-Dawley CD rat passive anaphylaxis model assessed as hind paw edema volume at 1 mg/kg, ip relative to control; type: functional; conditions: route intraperitoneal; method in brief: as §1
Rattus norvegicus [8] = test: Antiallergic activity in Sprague-Dawley CD rat assessed as inhibition of passive anaphylaxis-induced hind paw edema at 10 mg/kg, po relative to control; type: functional; method in brief: as §1
Rattus norvegicus [9] = test: Antiallergic activity in Sprague-Dawley CD rat passive anaphylaxis model assessed as hind paw edema volume at 30 mg/kg, po relative to control; type: functional; method in brief: as §1
Rattus norvegicus [10] = test: Antiallergic activity in Sprague-Dawley CD rat assessed as inhibition of passive anaphylaxis-induced hind paw edema at 3 mg/kg, po relative to control; type: functional; method in brief: as §1
Rattus norvegicus [11] = test: Antiallergic activity in Sprague-Dawley CD rat passive anaphylaxis model assessed as hind paw edema volume at 10 mg/kg, po relative to control; type: functional; method in brief: as §1
Rattus norvegicus [12] = test: Antiallergic activity in Sprague-Dawley CD rat passive anaphylaxis model assessed as hind paw edema volume at 10 mg/kg, ip relative to control; type: functional; conditions: route intraperitoneal; method in brief: as §1
Rattus norvegicus [13] = test: Antiallergic activity in Sprague-Dawley CD rat assessed as inhibition of passive anaphylaxis-induced hind paw edema at 1 mg/kg, ip relative to control; type: functional; conditions: route intraperitoneal; method in brief: as §1
Rattus norvegicus [14] = test: Antiallergic activity in Sprague-Dawley CD rat passive anaphylaxis model assessed as hind paw edema volume at 3 mg/kg, ip relative to control; type: functional; conditions: route intraperitoneal; method in brief: as §1
Rattus norvegicus [15] = test: Antiallergic activity in Sprague-Dawley CD rat passive anaphylaxis model assessed as hind paw edema volume at 3 mg/kg, po relative to control; type: functional; method in brief: as §1
[16] = Inhibition of guinea pig lung PDE assessed as cyclic AMP level; set-up: species or system Cavia porcellus
Method in brief: (§2)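 PDE from beef heart or guinea pig lung assayed by earlier-described methods; protein measured by Lowry method. IC50 taken from a plot of percent inhibition vs log inhibitor concentration, as the concentration giving 50% reduction in reaction velocity relative to uninhibited controls.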

[17] = Inhibition of beef heart PDE assessed as cyclic AMP level; set-up: species or system Bos taurus; method in brief: as §2
Rattus norvegicus [18] = test: Drug metabolism in po dosed Sprague-Dawley CD rat passive anaphylaxis model assessed as 2-aminotropone level; type: ADME, organism-based; conditions: in vivo
Cavia porcellus [19] = species on record: Cavia porcellus; test: Stimulation of guinea pig lung adenylate cyclase activity at 1 x 10^-4 M after 15 mins relative to control
Serum = test: Drug metabolism in serum of Sprague-Dawley CD rat passive anaphylaxis model at 0.23 mmol/kg, iv; type: ADME, cell-free
Method in brief: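 Rats given an iv bolus of 0.23 mmol/kg. Serum separated by centrifugation and stored frozen. Drug-derived material in serum quantified over time by UV measurement of 2-aminotropone. For 14C-labelled ester (label in ethyl group or oxalyl carbonyls), radioactivity counted in 0.2 mL serum after tissue-solubiliser digestion and scintillation fluid addition.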

[20] = Rattus norvegicus, Sprague-Dawley CD, po

Row | SMILES | inhibition in vivo at 10 mg/kg (Rattus norvegicus [1]) [%] | inhibition in vivo at 30 mg/kg (Rattus norvegicus [2]) [%] | inhibition in vivo at 30 mg/kg (Rattus norvegicus [3]) [%] | inhibition in vivo at 100 mg/kg (Rattus norvegicus [4]) [%] | further results
1 | CCOC(=O)C(=O)Nc1ccccc(NC)c1=O | 73 | 0 | 83 |  | 
2 | CCOC(=O)C(=O)Nc1ccccc(N(C)C(=O)C(=O)OCC)c1=O | 26 | 6 | 51 | 0 | 
3 | Cn1c(=O)c2[nH]cnc2n(C)c1=O |  |  |  |  | Activity (Cavia porcellus [5]): 5%
4 | CCOC(=O)C(=O)Nc1ccccc(C)c1=O | 40 | 6 | 60 | 34 | 
5 | CC(C)OC(=O)C(=O)Nc1cccccc1=O | 76 | 63 | 96 | 72 | 
6 | CCOC(=O)C(=O)Nc1c(Oc2ccccc2)ccccc1=O |  |  | 0 | 20 | 
7 | CCOC(=O)C(=O)Nc1ccc(O)c(=O)cc1 |  |  | 10 |  | 
8 | O=C(Nc1cccccc1=O)C(=O)Oc1ccccc1 | 68 | 31 | 73 | 71 | 
9 | COC(=O)C(=O)Nc1ccc(OC)c(=O)cc1 |  |  | 36 |  | 
10 | CCOC(=O)C(=O)Nc1cc(OC)cccc1=O |  | 31 | 8 | 53 | 
11 | CCOC(=O)C(=O)Nc1ccc(NC(=O)C(=O)OCC)c(=O)cc1 | 93 | 61 | 84 | 76 | 
12 | CCOC(=O)C(=O)Nc1ccccc(Br)c1=O |  |  | 52 | 0 | 
13 | CCOC(=O)C(=O)Nc1ccccc(Oc2ccccc2)c1=O |  |  | 16 | 9 | 
14 | CCOC(=O)C(=O)Nc1ccccc(OC)c1=O | 24 | 59 | 52 | 56 | 
15 | COc1cccc2c(=O)c(CO)coc12 | 70 | 53 | 98 | 83 | inhibition in vivo at 3 mg/kg (Rattus norvegicus [6]; Rattus norvegicus, Sprague-Dawley CD, ip): 39%; Activity (Rattus norvegicus [7]): 1 mL; inhibition in vivo at 10 mg/kg (Rattus norvegicus [8]; [20]): 44%; Activity (Rattus norvegicus [9]): 0.63 mL; inhibition in vivo at 3 mg/kg (Rattus norvegicus [10]; [20]): 15%; Activity (Rattus norvegicus [11]): 0.74 mL; Activity (Rattus norvegicus [12]): 0.32 mL; inhibition in vivo at 1 mg/kg (Rattus norvegicus [13]): 14%; Activity (Rattus norvegicus [14]): 0.68 mL; Activity (Rattus norvegicus [15]): 1.13 mL
16 | Cn1c(=O)c2nc[nH]c2n(C)c1=O [THEOPHYLLINE] |  |  |  |  | IC50 [16]: 1.47 mM; IC50 [17]: 0.515 mM
17 | CCOC(=O)C(=O)Nc1ccc(Cl)ccc1=O |  |  | 27 | 25 | 

Row | SMILES | inhibition in vivo at 10 mg/kg (Rattus norvegicus [1]) [%] | inhibition in vivo at 30 mg/kg (Rattus norvegicus [2]) [%] | inhibition in vivo at 30 mg/kg (Rattus norvegicus [3]) [%] | inhibition in vivo at 100 mg/kg (Rattus norvegicus [4]) [%] | further results
18 | CCOC(=O)C(=O)Nc1ccccc(N(C)S(=O)(=O)c2ccc(C)cc2)c1=O |  | 3 | 32 | 0 | 
19 | O=C(O)c1cc(=O)c2c(OCC(O)COc3cccc4oc(C(=O)O)cc(=O)c34)cccc2o1 [CROMOLYN SODIUM] | 62 |  | 77 |  | 
20 | NC(CO)(CO)CO.O=C(O)C(=O)Nc1cccccc1=O |  |  |  |  | inhibition (INH) (Rattus norvegicus [8]): 7%; Activity (Rattus norvegicus [9]): 0.64 mL; inhibition (INH) (Rattus norvegicus [10]): 13%; Activity (Rattus norvegicus [11]): 0.88 mL; inhibition (INH) (Rattus norvegicus [2]): 32%; inhibition (INH) (Rattus norvegicus [4]): 73%; Activity (Rattus norvegicus [15]): 0.83 mL
21 | NNC(=O)C(=O)Nc1cccccc1=O | 64 | 41 | 78 | 78 | 
22 | O=C(O)C(=O)Nc1cccccc1=O [listing 1 of 2 here] | 89 |  | 77 | 62 | Activity (Rattus norvegicus [6]): 35%; Drug metabolism (Rattus norvegicus [18]): metabolite_detected; inhibition (INH) (Rattus norvegicus [8]): 38%; Activity (Rattus norvegicus [9]): 0.88 mL; Activity (Rattus norvegicus [11]): 1.11 mL; inhibition (INH) (Rattus norvegicus [2]): 38%; Activity (Rattus norvegicus [12]): 0.12 mL; IC50 [17]: 4.33 mM; Activity (Rattus norvegicus [14]): 0.75 mL
23 | CCOC(=O)C(=O)Nc1cccc(OC)cc1=O | 73 | 45 | 67 | 48 | 
24 | O=C(O)C(=O)Nc1cccccc1=O [listing 2 of 2 here] |  |  |  |  | Activity (Cavia porcellus [19]): 2%
25 | CCCCCOC(=O)C(=O)Nc1cccccc1=O | 61 | 12 | 57 |  | 
26 | CC(C)(C)OC(=O)C(=O)Nc1cccccc1=O |  | 47 | 79 | 82 | 
27 | CCOC(=O)C(=O)Nc1ccccc(O)c1=O | 5 |  | 61 | 0 | 
28 | CNC[C@H](O)c1ccc(O)c(O)c1 |  |  |  |  | Activity (Cavia porcellus [19]): 84%
29 | CCOC(=O)C(=O)Nc1c(C)ccccc1=O |  | 4 | 47 | 37 | 
30 | Nc1cccccc1=O |  |  |  |  | Drug metabolism (Serum): metabolite_detected
31 | O=C(O)COC(=O)C(=O)Nc1cccccc1=O | 66 | 45 | 93 | 50 | 
32 | CCOC(=O)COC(=O)C(=O)Nc1cccccc1=O | 69 | 31 |  | 64 | 
33 | CCOC(=O)C(=O)Nc1ccccc(-c2ccccc2)c1=O | 57 |  | 72 | 0 | 
